The structures appear in SMILES notation.

This series can be described thus: Toxicity liver stage against HepG2, at 10uM. As to conditions: human, HepG2-A16-CD81EGFP cells; read-out: INHIBITION
On the set-up: test concentration 10 uM, cell line HepG2-A16-CD81EGFP. The series is classed as cell-based. The method, boiled down:
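Uninfected HepG2-A16-CD81EGFP cells, 3 × 10^3 per well, 1536-well, plated on prespotted compound at 10 μM final, parasite-free screening media added to match infected plates; puromycin 10 μM positive, DMSO 0.5% negative; run in parallel with 48 h PbLuc assay at 37 °C, 5% CO2; viability by CellTiter-Glo luminescence, normalized to controls.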
With `CC(=O)N1CCN(Cc2ccc(Cl)c(F)c2)CC(O)C1` (stereo not drawn), the cytotoxicity at 10 µM is -1.48%. `Fc1ccc(N2CCC3(CC2)CC(OCc2cccnc2)CO3)cc1` (stereo not drawn): the cytotoxicity at 10 µM worked out at 9.81%. For `CCNC(=O)CCS(=O)(=O)Cc1ccn(-c2cccc(F)c2)n1`, the cytotoxicity at 10 µM amounted to 11.1%. As for `CCOCCNC(=O)Nc1ccc(OCc2noc(C3CC3)n2)cc1`, the cytotoxicity at 10 µM came to 6.48%. Take `CCOC(=O)CN(C)Cc1cnc(C)s1`: the cytotoxicity at 10 µM stood at 20.2%. The same measure for `Cc1cncc(C(=O)N2CCC3(CC2)NC(=O)CC3c2ccccc2)c1` (stereo not drawn): -78.1%.

`COc1cc(F)cc2sc(NC(=O)COCC3CCCO3)nc12` (stereo not drawn): the cytotoxicity at 10 µM is -5.07%. The same measure for `CCNc1c(NC(=O)NC(C)C)c(=O)oc2ccccc12`: 1.1%; for `CCCc1nnc(NC2CCN(Cc3ccc(F)c(F)c3)CC2)o1`: -1.48%. For the molecule `COCCN1CCO[C@H]2CN(Cc3cccc(C)n3)C[C@H]21`, the cytotoxicity at 10 µM is -116%. With `O=C(NCc1ccnc(O)c1)NCC1CCCC1`, the cytotoxicity at 10 µM came out at 3.57%. The figure for `O=C(NC1CC1)N1CCn2c(Cn3cccn3)cnc2C1` is -72.8%. The same measure for `Cn1ccc(C(=O)NC2CCC23CCN(Cc2cnn(C)c2)CC3)c1` (stereo not drawn): -146%. Turning to `CCC(O)CN1CCN(C(=O)Cc2ccc(C)nc2)CC1` (stereo not drawn), the cytotoxicity at 10 µM was -9.24%. The figure for `Cc1cc(C(=O)N(C)Cc2cccs2)nc(N2CCOCC2)n1` is 4.45%; for `CN1CCC(NC(=O)c2cc(Cl)cc(Br)c2O)C1=O` (stereo not drawn) it is 4.84%. In the case of `O=C(NCCCc1nnc2ccccn12)c1ccccc1C1CCNC1` (stereo not drawn), the cytotoxicity at 10 µM is -2.51%. The figure for `CC(C)c1nsc(N2CCC(OCCN3CCOCC3)CC2)n1` is -14.2%; for `Cc1oc(-c2ccsc2)nc1CNCCn1cccn1` it is -3.36%. Regarding `CCNC(=O)C1CCCN(Cn2nc(C(C)(C)C)ccc2=O)C1` (stereo not drawn), the cytotoxicity at 10 µM was 10.1%. As to `COCC1CN(c2ccc3c(Cl)ccnc3c2F)CCO1` (stereo not drawn), the cytotoxicity at 10 µM was determined as 25%. The figure for `NC(=O)C1CCN(C(=O)C2SCCc3sccc32)CC1` (stereo not drawn) is -6.02%; for `CNC(=O)C1Cn2ccnc2C2(CCN(Cc3ccncc3)CC2)O1` (stereo not drawn) it is -74.9%. For the molecule `Cc1nn(C)c(N(C)C)c1CNCCOc1ccc2c(c1)OCO2`, the cytotoxicity at 10 µM was -1.34%. The figure for `O=C(c1ccn(-c2cccc(F)c2)n1)N1CCN(CCO)CC1` is -4.67%; for `CCN(CC)c1nc2sc(C(=O)NCC(=O)OC)cc2s1` it is 1.05%. The same measure for `CC1(NC(=O)CC2CCc3ccccc32)CCOCC1` (stereo not drawn): 0.995%; for `NC(=O)C1CCN(c2ncc(-c3cnccn3)c([C@H]3CCCO3)n2)CC1`: -0.24%; for `Cc1cnc(CNC(=O)[C@@]23CCO[C@@H]2CCN(c2ncccn2)C3)cn1`: -100%.

Regarding `CSc1nnc(CC2CCN(C(=O)COc3cccnc3)CC2)n1C`, the cytotoxicity at 10 µM is -45.9%. The same measure for `Fc1ccc(C2(CNCCc3cccs3)CCOC2)cc1` (stereo not drawn): -149%; for `CNc1cc(C2CN(C(=O)c3cnn(C)c3)CCO2)nc(C)n1` (stereo not drawn): -5.42%. Regarding `NCCC1CN(c2nc(-c3ccccc3)nc3c2CCNC3)CCO1` (stereo not drawn), the cytotoxicity at 10 µM is -9.26%. The same measure for `Cc1c(C(=O)NC2CCCOC2)nnn1-c1ccccc1` (stereo not drawn): -24.5%.

As to `CN(C)C(=O)c1cncnc1-c1ccc(CNC(=O)C2CCCO2)cc1` (stereo not drawn), the cytotoxicity at 10 µM amounted to 5.55%. The figure for `CCN(CC)CCSc1ncnc2[nH]ncc12` is -4.44%; for `CN(C)C1Cc2ccccc2N(S(=O)(=O)c2ccccc2C#N)C1` (stereo not drawn) it is 0.71%; for `COCCN1CCCC12CCN(Cc1cncn1C)CC2` it is 8.52%. The figure for `Cc1ncncc1C(=O)N1CCCC(n2cccn2)C1` (stereo not drawn) is -4.77%; for `NC(=O)C1(Cc2ccccc2-c2ccccc2)CCCN(CC2CC2)C1` (stereo not drawn) it is 1.67%; for `CCCc1nc(NCC(=O)N2CCOCC2)c2c(n1)c(C)nn2CC` it is 12.2%. The figure for `CCc1ccc(C(C)NC(=O)N2CCC(n3cncn3)CC2)cc1` (stereo not drawn) is -8.18%; for `O=C(c1n[nH]c2c1CCN(Cc1nccs1)C2)N1CCOCC1` it is -144%; for `CC1CN(C(=O)NCCCn2cncn2)CCO1` (stereo not drawn) it is -6.82%. On to `c1cc(CNc2ccc(-c3nc(C4CC4)no3)cn2)no1`, for which the cytotoxicity at 10 µM is 1.79%. Take `Cc1nc(N2CCN(C(=O)c3cccnc3)CC2)cc(-n2cccc2)n1`: the cytotoxicity at 10 µM is -5.19%. The figure for `CN1CCN(C(=O)c2csnn2)c2ccccc21` is -1.15%. The same measure for `CC(C)(C)C(=O)N1CCN(CCOc2cccc(C#N)c2)CC1`: 3.53%; for `CC(C#N)CSc1ccccc1NCC(=O)NC(C1CC1)C1CC1` (stereo not drawn): 14.5%; for `COC(=O)CCNC(=O)c1cccc(C(=O)N(C)c2ccccc2)c1`: -2.69%. Take `CC(C)C(Sc1nnnn1-c1ccccc1)C(=O)NCc1cccnc1` (stereo not drawn): the cytotoxicity at 10 µM is -3.02%. As for `Cc1n[nH]c(C)c1C1COCCN1C(=O)c1cc(F)ccc1F` (stereo not drawn), the cytotoxicity at 10 µM was -9.24%. For the molecule `CN(Cc1ccncn1)C(=O)C1(Oc2ccc(Cl)cc2)CCNCC1`, the cytotoxicity at 10 µM is 18.5%. Consider `O=C(c1ncoc1C1CC1)N1CCCN(CCCc2ccccc2)CC1`, for which the cytotoxicity at 10 µM is -2.78%. `CCn1ncc2c1C(COC)CN(Cc1ccco1)C2` (stereo not drawn): the cytotoxicity at 10 µM was 7.1%. The same measure for `O=C(Cc1noc(C(=O)NCC2CC2)n1)Nc1cccc(C(F)(F)F)c1`: 8.13%; for `CC[C@H](N)C(=O)Nc1nn(CC(F)(F)F)c2cc(OC(C)C)ccc12`: -2.8%.

In the case of `COc1ccccc1C1Cn2c(C)cnc2CN1Cc1c[nH]nc1C` (stereo not drawn), the cytotoxicity at 10 µM worked out at 2.79%. As to `O=C(c1ccc(-c2cccc3c2CCNC3)o1)N1CCOCC1`, the cytotoxicity at 10 µM stood at 3.34%.

With `Cc1cccc(CN2CCC3(CCC(CC(=O)N(C)C)CC3)CC2)n1`, the cytotoxicity at 10 µM was -113%. The figure for `Cc1cccc(-c2c[nH]c(C3CCCN3C(=O)C3CCOCC3)n2)c1` (stereo not drawn) is 1.92%; for `Cc1ccc(N2CCCc3sc(C(=O)NCc4cccnc4)nc32)nn1` it is -2.96%; for `O[C@H]1CCN(CC2CCOC2)[C@H]1Cc1ccncc1` (stereo partly drawn) it is -2.32%.

With `CC/N=c1\nc(NCC)nc2n1C(O)(Nc1cccc(C)c1C)CS2` (stereo not drawn), the cytotoxicity at 10 µM amounted to 11.5%. The figure for `CS(=O)(=O)CCC(=O)N1CCC(c2cccc(F)c2)C1` (stereo not drawn) is 3.71%. For the molecule `Cn1ccc(CN2CC(Cc3nccc4cc[nH]c34)C2)n1`, the cytotoxicity at 10 µM worked out at 9.51%. For `COc1ccc(S(=O)(=O)Nc2cccnc2-n2cncn2)cc1C`, the cytotoxicity at 10 µM was -6.87%. Consider `Cc1cccc(CN2C[C@H]3CCC[C@@]3(COCc3csc(C)n3)C2)n1`, for which the cytotoxicity at 10 µM was determined as 14.3%. For `CNC(=O)NC(=O)CN1CCCC(Cc2ccccc2OC)C1` (stereo not drawn), the cytotoxicity at 10 µM turned out to be 4.95%. The figure for `Cc1cccc(N2CCC3(CCN(Cc4ccccn4)CC3)CC2)n1` is 4.17%.

As to `CC(C)(C)OC(=O)NCC1CCN(C(=O)c2ccccc2O)C1` (stereo not drawn), the cytotoxicity at 10 µM is -3.73%. For the molecule `CCC[C@H]1CN(CCS(C)(=O)=O)C[C@@H]1NC(=O)c1ccccn1`, the cytotoxicity at 10 µM stood at 1.13%. On to `O=C(CCn1nc(-c2cccs2)oc1=O)Nc1cccc(F)c1`, for which the cytotoxicity at 10 µM was -5.21%. Regarding `CN(C)Cc1nc(C(C)(C)NC(=O)c2ccnn2C)no1`, the cytotoxicity at 10 µM turned out to be 0.966%. The same measure for `COc1ccc(NC(=O)c2nc(C)sc2C)cn1`: -2.52%; for `CN1CCCCC1CC(=O)Nc1ccc2ncn(C)c2c1` (stereo not drawn): 4.18%. The same measure for `Cc1ncsc1C(=O)NCCNc1ncccn1`: 1.76%. The figure for `Cc1ncsc1CN1C[C@@H](OCC(=O)N(C)C)[C@H]2OCCC[C@H]21` is -139%; for `O=C(c1cncc(F)c1)N1CCC(c2ncc[nH]2)CC1` it is -1.39%. Consider `c1cnc2c(-c3nccn3C[C@@H]3CCCN4CCCC[C@H]34)cccc2c1`, for which the cytotoxicity at 10 µM was found to be 1.83%. With `CC(C(=O)N(C)C1CCCCC1)S(=O)(=O)Cc1csc(-c2cccs2)n1` (stereo not drawn), the cytotoxicity at 10 µM was -4.27%. The figure for `COc1c(C2CCCN2C(=O)c2cnc[nH]2)c(C)nn1C` (stereo not drawn) is -1.68%; for `COc1ccc(CN(C)CC2(O)CCN(C(=O)c3cccn3C)C2)cc1` (stereo not drawn) it is 5.4%.

As for `Cc1nc2cc(C(=O)N3CCCC(n4cncn4)C3)ccc2n1C` (stereo not drawn), the cytotoxicity at 10 µM is -8.26%. The same measure for `CCC(CC)n1nc(C)cc1NC(=O)CC1CCOCC1`: -2.17%; for `Cc1cn(-c2ccccc2)nc1NS(=O)(=O)c1ccc(C(=O)O)cc1F`: -2.59%. For `Cc1c(C(=O)NCC(F)(F)F)nnn1-c1ccccc1Cl`, the cytotoxicity at 10 µM worked out at 2.37%.

Regarding `Cc1ccccc1-c1cc(C(=O)N2CCCC(n3ccnc3C)C2)[nH]n1` (stereo not drawn), the cytotoxicity at 10 µM is 14.3%. `O=C(NCC(O)c1ccc(F)cc1F)c1cccnc1O` (stereo not drawn): the cytotoxicity at 10 µM is 7.58%.

On to `Cc1noc(C)c1C(=O)N1C[C@@H]2CCCO[C@@H]2[C@H](N(C)C)C1`, for which the cytotoxicity at 10 µM was found to be 9.85%. As to `Cc1cccc(C(=O)NC(C(=O)NCc2ccc(O)nc2)C(C)C)c1` (stereo not drawn), the cytotoxicity at 10 µM is -7.81%. Consider `Fc1cccc(-n2ccc(CN3CCCC3Cn3cncn3)n2)c1` (stereo not drawn), for which the cytotoxicity at 10 µM is -9.43%. The same measure for `O=C(NC[C@]12COC[C@H]1CN(Cc1ccncc1)C2)c1ccco1`: 8.75%; for `O=C(CCc1ccsc1)N1CCC(N2CCNC2=O)CC1`: -0.546%. The figure for `CCn1cnnc1C1CCN(C(=O)c2ccc(Cl)s2)CC1` is -12.2%; for `O=C(Cc1ccsc1)N1CCCCC1c1ccn2ccnc2n1` (stereo not drawn) it is -9.91%. On to `CCOc1ccc(Cl)c(C(=O)NC(C(N)=O)c2ccccc2)n1` (stereo not drawn), for which the cytotoxicity at 10 µM is -0.425%. For the molecule `O=C(NCc1cc(Cl)ccn1)NCc1ccco1`, the cytotoxicity at 10 µM came to 8.5%.

The values are drawn from ChEMBL document CHEMBL4513216, “Probing the Open Global Health Chemical Diversity Library for Multistage-Active Starting Points for Next-Generation Antimalarials” (ACS Infect Dis, 2020).
